Data set [1] in a line: AUC(0 to t) in rat at 3 mg/kg, po up to 360 mins by LC-MS/MS analysis. As to conditions: in vivo. Details: route oral, dose 3 mg/kg, time <=360. In kind it is ADME, organism-based. Put shortly:
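Rats dosed once orally at 3 mg/kg (5 mL/kg) as a suspension in 0.5 w/v% methyl cellulose 400. Jugular vein blood drawn at 5, 10, 15, 30, 60, 120, 240 and 360 min. Plasma levels measured by LC-MS/MS. AUC taken to the last observation point. Mean ± SD.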

Data set [2] is described as follows: Apparent permeability of compound in human Caco-2 cells by LC-MS/MS analysis. The format is ADME, cell-based. Put shortly:
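Caco-2 cells seeded at 1.0 × 10⁵ cells/well on polycarbonate inserts (0.3 cm², 1 μm pores). After 60 min at 37 °C in 5% CO₂, buffer sampled from the opposite side. Compound measured by LC-MS/MS. Papp in 10^-6 cm/s.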

Data set [3] can be described thus: Intrinsic clearance in human liver microsomes at 30 uM up to 60 mins by LC-MS/MS analysis. In kind it is ADME, Microsome. The following applies: read-out: CLH. Put shortly: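 Compound at 30 μM incubated at 37 °C with human liver microsomes (1 mg/mL protein) in 100 mmol/L phosphate pH 7.4 with 10 mM MgCl₂ and 1 mg/mL NADPH. Sampled at 0, 15, 30 and 60 min, quenched with ice-cold acetonitrile, centrifuged. Parent measured by LC-MS/MS. t1/2 and CLint derived from remaining compound.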

Data set [4] can be described thus: Intrinsic clearance in rat intestinal S9 fraction at 10 uM up to 60 min in presence of NADPH by LC-MS/MS analysis.
A short description of data set [5]: Oral bioavailability in rat assessed as ratio of AUC at 3 mg/kg up to 360 mins by LC-MS/MS analysis. The format is ADME, organism-based. The following applies: in vivo. Put shortly: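 Rat oral dosing at 3 mg/kg in 0.5% methyl cellulose, with iv dosing at 1 mg/kg in 20% DMA/80% saline. Jugular blood sampled from 5 to 360 min, plasma quantified by LC-MS/MS. F is the ratio of oral AUC to iv AUC. For the ester prodrug, AUC of the parent glucoside after prodrug dosing is compared with iv parent.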

Data set [6] deals with T1, Sodium/glucose cotransporter 2 (Homo sapiens, UniProt P31639).
T1 sequence (P31639 whole entry): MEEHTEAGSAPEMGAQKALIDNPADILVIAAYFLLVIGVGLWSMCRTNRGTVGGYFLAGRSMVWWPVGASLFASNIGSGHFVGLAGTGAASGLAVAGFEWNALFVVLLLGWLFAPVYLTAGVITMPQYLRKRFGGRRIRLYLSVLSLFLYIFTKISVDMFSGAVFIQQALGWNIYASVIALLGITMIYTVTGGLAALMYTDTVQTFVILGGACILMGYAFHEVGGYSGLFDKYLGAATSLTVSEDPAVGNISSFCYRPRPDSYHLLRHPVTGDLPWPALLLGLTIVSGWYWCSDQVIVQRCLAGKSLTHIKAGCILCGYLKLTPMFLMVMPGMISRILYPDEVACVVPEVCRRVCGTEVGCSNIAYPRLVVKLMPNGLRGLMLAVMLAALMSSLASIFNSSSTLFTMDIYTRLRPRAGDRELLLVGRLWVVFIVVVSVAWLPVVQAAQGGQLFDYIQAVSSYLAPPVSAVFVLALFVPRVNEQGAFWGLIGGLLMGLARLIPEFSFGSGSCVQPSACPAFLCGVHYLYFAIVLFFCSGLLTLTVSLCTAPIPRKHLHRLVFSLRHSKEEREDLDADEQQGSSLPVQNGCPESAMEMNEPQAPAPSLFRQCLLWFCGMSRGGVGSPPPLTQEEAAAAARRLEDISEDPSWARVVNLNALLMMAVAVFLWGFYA
As to the kind of experiment: Inhibition of human SGLT2 expressed in COS7 cells assessed as reduction in [14C]-AMG uptake. In kind it is cell-based. Put shortly: (§1)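 Human SGLT2 expression plasmid transfected into COS-7 cells. Uptake of [¹⁴C]-α-methyl-D-glucopyranoside (AMG) measured with 0.3 mM AMG in uptake buffer. […] Mean ± SEM of at least three independent experiments.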

Data set [7] has as its target T1, Sodium/glucose cotransporter 2. Nature of the data set: Inhibition of human SGLT2 expressed in COS7 cells. The format is cell-based. Put shortly:
as §1

Take `Cc1c(Cc2ccc(OC(C)C)cc2)c(O[C@@H]2O[C@H](CO)[C@@H](O)[C@H](O)[C@H]2O)nn1C(C)C` [REMOGLIFLOZIN]: the AUC(0-t) at 6 h in data set [1] is 27.9 ng·h/mL. Further, the Papp in data set [2] was found to be 3.16 ×10⁻⁶ cm/s. For the same compound, in data set [3], the microsomal CLint at 30 µM was found to be 0.85 µL/min/mg. Also, the microsomal CLint at 10 µM in data set [4] worked out at 3.9 µL/min/mg. The bioavailability in data set [5] came out at 3.23%. Further, the IC50 in data set [6] is 0.0184 µM.
As for `Cc1ccccc1Cc1c(O[C@@H]2O[C@H](CO)[C@@H](O)[C@H](O)[C@H]2O)n[nH]c1C`, the IC50 in data set [6] was determined as 0.914 µM.
Turning to `CSc1ccc(Cc2c(O[C@@H]3O[C@H](CO)[C@@H](O)[C@H](O)[C@H]3O)n[nH]c2C(C)C)cc1`, the microsomal CLint at 10 µM in data set [4] is 4.6 µL/min/mg. Also, the IC50 in data set [6] came to 0.154 µM.
For `CSc1ccc(Cc2c(C(F)(F)F)n[nH]c2O)cc1`, the IC50 in data set [7] was above 1000 µM.
Turning to `Cc1[nH]nc(O[C@@H]2O[C@H](CO)[C@@H](O)[C@H](O)[C@H]2O)c1CCCc1ccccc1`, in data set [6], the IC50 is 3.95 µM.
For `OC[C@H]1O[C@@H](Oc2n[nH]c3cccc(CCc4ccccc4)c23)[C@H](O)[C@@H](O)[C@@H]1O`, in data set [6], the IC50 came to 0.086 µM.
Consider `CCc1[nH]nc(O[C@@H]2O[C@H](CO)[C@@H](O)[C@H](O)[C@H]2O)c1Cc1ccc(SC)cc1`, for which the microsomal CLint at 10 µM in data set [4] came out at 4.8 µL/min/mg. Besides, in data set [6], the IC50 was 0.0512 µM.
For `Cc1ccc(Cc2c(O[C@@H]3O[C@H](CO)[C@@H](O)[C@H](O)[C@H]3O)n[nH]c2C)cc1`, in data set [6], the IC50 was 0.0122 µM.
With `CCn1nc(O[C@@H]2O[C@H](CO)[C@@H](O)[C@H](O)[C@H]2O)c(Cc2ccc(OC(C)C)cc2)c1C`, the microsomal CLint at 30 µM in data set [3] amounted to 4.15 µL/min/mg. Further, the IC50 in data set [6] was found to be 0.0434 µM.
Consider `CCCOc1ccc(Cc2c(O[C@@H]3O[C@H](CO)[C@@H](O)[C@H](O)[C@H]3O)n[nH]c2C)cc1`, for which, in data set [6], the IC50 amounted to 0.0154 µM.
As for `Cc1[nH]nc(O[C@@H]2O[C@H](CO)[C@@H](O)[C@H](O)[C@H]2O)c1Cc1ccc(OC(C)C)cc1`, the AUC(0-t) at 6 h in data set [1] was 6.42 ng·h/mL. The Papp in data set [2] is 1.02 ×10⁻⁶ cm/s. The microsomal CLint at 30 µM in data set [3] is 1.44 µL/min/mg. The microsomal CLint at 10 µM in data set [4] came out at 4.1 µL/min/mg. Further, in data set [5], the bioavailability is 0.43%. In data set [6], the IC50 was 0.01 µM.
With `Cc1[nH]nc(O[C@@H]2O[C@H](CO)[C@@H](O)[C@H](O)[C@H]2O)c1CCc1ccccc1`, the IC50 in data set [6] stood at 5.29 µM.
Consider `CSc1ccc(Cc2c(O[C@@H]3O[C@H](CO)[C@@H](O)[C@H](O)[C@H]3O)n[nH]c2C)cc1`, for which the microsomal CLint at 10 µM in data set [4] amounted to 3.2 µL/min/mg. For the same compound, the IC50 in data set [6] stood at 0.0049 µM.
With `CCc1ccc(Cc2c(O[C@@H]3O[C@H](CO)[C@@H](O)[C@H](O)[C@H]3O)n[nH]c2C)cc1`, the IC50 in data set [6] came out at 0.0039 µM.
On the same count and under the same terms, with `CCCc1ccc(Cc2c(O[C@@H]3O[C@H](CO)[C@@H](O)[C@H](O)[C@H]3O)n[nH]c2C)cc1` the figure was 0.0088 µM.
Regarding `CCCn1nc(O[C@@H]2O[C@H](CO)[C@@H](O)[C@H](O)[C@H]2O)c(Cc2ccc(OC(C)C)cc2)c1C`, the microsomal CLint at 30 µM in data set [3] was 6.75 µL/min/mg. For the same compound, the IC50 in data set [6] turned out to be 0.0661 µM.
For `CCOc1ccc(Cc2c(O[C@@H]3O[C@H](CO)[C@@H](O)[C@H](O)[C@H]3O)n[nH]c2C)cc1`, the IC50 in data set [6] was determined as 0.0108 µM.
The same measure, in the same setting: the same measure for `Cc1cccc(Cc2c(O[C@@H]3O[C@H](CO)[C@@H](O)[C@H](O)[C@H]3O)n[nH]c2C)c1`: 0.757 µM.
Turning to `Cc1c(Cc2ccc(OC(C)C)cc2)c(O[C@@H]2O[C@H](CO)[C@@H](O)[C@H](O)[C@H]2O)nn1C`, the microsomal CLint at 30 µM in data set [3] worked out at 3.73 µL/min/mg. Also, in data set [6], the IC50 came to 0.11 µM.
For `Cc1[nH]nc(O[C@@H]2O[C@H](CO)[C@@H](O)[C@H](O)[C@H]2O)c1Cc1ccccc1`, the IC50 in data set [6] was determined as 0.181 µM.
On the same count and under the same terms, the same measure for `Cc1nn(C)c(O[C@@H]2O[C@H](CO)[C@@H](O)[C@H](O)[C@H]2O)c1Cc1ccc(OC(C)C)cc1`: above 1 µM.
With `CCOC(=O)OC[C@H]1O[C@@H](Oc2nn(C(C)C)c(C)c2Cc2ccc(OC(C)C)cc2)[C@H](O)[C@@H](O)[C@@H]1O` [REMOGLIFLOZIN ETABONATE], the Papp in data set [2] was 4.29 ×10⁻⁶ cm/s. For the same compound, the microsomal CLint at 10 µM in data set [4] was determined as 3.4 µL/min/mg. For the same compound, the bioavailability in data set [5] came out at 5.79%. For the same compound, in data set [6], the IC50 is 2.53 µM.
As to `Cc1[nH]nc(O[C@@H]2O[C@H](CO)[C@@H](O)[C@H](O)[C@H]2O)c1Cc1ccc(C(C)C)cc1`, in data set [6], the IC50 was found to be 0.0162 µM.
Take `CSc1ccc(Cc2c(O[C@@H]3O[C@H](CO)[C@@H](O)[C@H](O)[C@H]3O)n[nH]c2C(F)(F)F)cc1`: in data set [4], the microsomal CLint at 10 µM stood at 73.2 µL/min/mg. Besides, in data set [6], the IC50 was 0.0163 µM.
As for `COc1ccc(Cc2c(O[C@@H]3O[C@H](CO)[C@@H](O)[C@H](O)[C@H]3O)n[nH]c2C)cc1`, in data set [6], the IC50 came to 0.0123 µM.

For the origin of these results see ChEMBL document CHEMBL4715919 (Bioorg Med Chem, 2021).
